# Assay outcomes as filed in PubChem.
# Rows were chosen to be rich in hits. Some 4.8% of all compounds tested hit in one or more screens of this group.
# PAFAH1B2 inh: PAFAH1B2 (human) inhibition | P68402 | recombinant PAFAH1B2, FP-rhodamine activity probe, fluorescence polarization | inhibition, % at 3.39 µM | 340,000 compounds, 1.2% hits | AID 492953;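 active means inhibition above the mean of all tested compounds plus 3 SD, cut at about 24% in these data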;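 further: 0% = enzyme with DMSO and 100% = wells lacking PAFAH1B2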
# PAFAH2 inh: inhibitors of human PAFAH2; Q99487; recombinant PAFAH2, FP-rhodamine activity probe, fluorescence polarization; inhibition, % at 3.39 µM; 340,000 compounds, 0.99% hits; AID 492956;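 active means inhibition above the mean over all tested compounds plus 3 SD, cut at about 30% in these data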;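 further: inhibitors block probe labeling of enzyme so polarization drops; 0% = enzyme with DMSO and 100% = wells lacking PAFAH2 protein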
# pPAFAH inh: pPAFAH (human) enzyme inhibition | Q13093 | recombinant pPAFAH, FP-rhodamine probe fluorescence polarization | inhibition, % at 3.39 µM | 330,000 compounds, 1.5% hits | AID 463082;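 active means inhibition above the mean inhibition across the screen plus 3 SD, cut at about 25% in these data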;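 further: inhibitors block binding of the rhodamine activity-based probe so polarization drops; 0% = enzyme with DMSO and 100% = wells lacking pPAFAH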
# UCH37 DUB inh: human UCH37 deubiquitinating enzyme inhibition. Q9Y5K5. purified proteasome/UCH37, Ub-AMC cleavage fluorescence. inhibition, % (no concentration beside the values). 330,000 compounds, 0.33% hits. AID 588478;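 active means mean inhibition over replicate wells above about 20%, limit read from the data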;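 further: 0% = compound-free wells with enzyme and 100% = wells lacking proteasome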
# Target sequence (Q9Y5K5 whole entry, looked up): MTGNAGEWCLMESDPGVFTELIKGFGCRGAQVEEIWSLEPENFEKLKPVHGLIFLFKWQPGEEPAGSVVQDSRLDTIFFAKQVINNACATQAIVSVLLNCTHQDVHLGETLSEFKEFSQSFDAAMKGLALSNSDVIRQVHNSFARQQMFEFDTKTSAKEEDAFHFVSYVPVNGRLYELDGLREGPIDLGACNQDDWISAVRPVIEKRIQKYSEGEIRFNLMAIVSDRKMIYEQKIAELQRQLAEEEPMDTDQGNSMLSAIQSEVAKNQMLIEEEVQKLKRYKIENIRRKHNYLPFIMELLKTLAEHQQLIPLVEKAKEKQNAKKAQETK
#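 Signal – fluorescence, ex 355 nm, em 460 nm · System – Proteasome-bound UCH37 · Input – 0.15 nM proteasome as dispensed · Timing – 30 min preincubation with enzyme, 25 min cleavage at room temperature · Read-out basis – percent inhibition of cleavage signal versus uninhibited and no-proteasome wells · Medium – Tris-HCl pH 7.4 with ATP-MgCl2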
# PAFAH1B3 FP inh: inhibitors of human PAFAH1B3; recombinant PAFAH1B3, FP-rhodamine probe, fluorescence polarization; 340,000 compounds, 0.28% hits; Q15102; inhibition, % at 3.39 µM;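 active means inhibition above the screen-wide average of all tested compounds plus 3 SD, cut at about 25% in these data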;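 further: 0% = enzyme with DMSO only and 100% = wells lacking PAFAH1B3 protein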
# Target sequence (Q15102 whole entry, looked up): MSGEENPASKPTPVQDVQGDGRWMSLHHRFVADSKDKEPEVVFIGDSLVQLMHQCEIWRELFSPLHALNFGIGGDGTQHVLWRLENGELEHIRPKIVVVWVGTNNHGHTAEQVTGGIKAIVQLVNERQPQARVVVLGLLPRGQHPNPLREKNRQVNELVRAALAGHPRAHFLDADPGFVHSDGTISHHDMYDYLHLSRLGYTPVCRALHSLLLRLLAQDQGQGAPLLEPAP
# GRIN3A LBD mod: modulates the human NR3A ligand-binding domain | NR3A LBD differential scanning fluorimetry, Tm shift; 0% = protein alone, 100% = glycine-bound protein | Tm shift relative to glycine control, % at 25 µM | 340,000 compounds, 2.5% hits;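 active means melting temperature shift of at least 10% of the positive control shift, at one fixed dose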
# PAFAH2 confirm: confirmation of human PAFAH2 inhibitors; shares compounds with PAFAH2 inh; recombinant PAFAH2, FP-rhodamine activity probe, fluorescence polarization; inhibition, % at 3.39 µM; 2,300 compounds, 65% hits; AID 493030;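 active means mean inhibition over three repeats above a set limit taken from the earlier primary screen, cut at about 30% in these data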;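 further: inhibitor blocks binding of rhodamine activity probe so polarization falls; 0% = enzyme with DMSO and 100% = wells lacking PAFAH2 protein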
# * hit, by the source's call; i = inactive; · = not tested or not shown.
SMILES,PAFAH1B2 inh,PAFAH2 inh,pPAFAH inh,UCH37 DUB inh,PAFAH1B3 FP inh,GRIN3A LBD mod,PAFAH2 confirm
Cc1cc(NN=Cc2ccco2)c2ccccc2n1,·,·,·,-14,·,·,·
CCOc1ccccc1-n1nnnc1SCC(=O)N1CCCC1=O,2,66*,0,3,17,-2,56*
Fc1c(F)c(F)c(C=NNC(=S)Nc2cccnc2)c(F)c1F,·,·,·,1,·,·,·
COc1cccc(/C=C2\SC(=S)N(NS(=O)(=O)c3ccc(C)cc3)C2=O)c1OC,5,33*,16,·,6,·,22
O=C(COC(=O)c1ccc[n+]([O-])c1)Nc1ccc([N+](=O)[O-])cc1Cl,-1,-5,-1,4,7,-1,·
O=c1c2c3nc4ccccc4nc3n(N=Cc3ccncc3)c2ncn1-c1ccccc1,·,·,·,-4,·,·,·
Cc1ccccc1/C=C1\SC(=S)N(/N=C/c2cc([N+](=O)[O-])ccc2O)C1=O,13,32*,8,·,5,7,16
Cn1cccc1CC(=O)NN=Cc1ccc(Cl)c([N+](=O)[O-])c1,·,·,·,3,·,·,·
O=C(COC(=O)/C=C/c1cccc(F)c1)Nc1cccc(S(=O)(=O)NC2=NCCCCC2)c1,4,39*,2,2,-1,4,16
Cc1ccccc1NC(=O)COC(=O)c1cccc(S(=O)(=O)N2CCCCC2)c1,2,45*,8,2,8,2,28
O=C(Nc1ncccn1)c1ccc([N+](=O)[O-])o1,8,78*,9,i,8,1,67*
O=C(COC(=O)c1ccccc1F)NC1CCCC1,3,64*,16,-1,4,-2,60*
COCCN(CC1CCCN(C2Cc3ccccc3C2)C1)C(=O)c1cccc(C)c1 (centres undefined),2,32*,5,0,-3,-1,19
Cc1ccc(C(=O)OCC(=O)NCCc2ccccc2)cc1C,5,57*,13,-1,1,2,33*
CCOc1ccc(C(=O)OCC(=O)Nc2cccnc2Cl)cc1OCC,2,74*,8,-1,2,2,58*
O=C(NN=Cc1ccc2ncccc2c1)c1cccc([N+](=O)[O-])c1,·,·,·,6,·,·,·
CCOC(=O)Cn1c(=O)oc2cc(S(=O)(=O)NCCCc3ccccc3)ccc21,10,3,4,1,7,1,·
O=C(NNC(=O)c1ccccc1O)c1ccc(NS(=O)(=O)c2ccc(F)c(F)c2)cc1,11,9,9,0,12,-2,·
CC(NC(=O)c1ccc(N(C)C)cc1)C1CC2CCC1C2 (centres undefined),12,46*,·,·,0,3,33*
Nc1ccc(C(=O)OCc2nc3ccccc3s2)cc1,-1,60*,1,·,6,-3,48*
COc1ccc(/C=C/C(=O)OCC(=O)NCCC2=CCCCC2)cc1OC,-2,65*,6,-4,-2,-4,50*
Cc1ccc(CN2CCN(N=Cc3cc(Br)cc(Br)c3O)CC2)c(C)c1,·,·,·,3,·,·,·
O=C(CC1Nc2ccccc2NC1=O)Nc1ccc2c(c1)OCO2 (centres undefined),4,3,3,2,-5,-10,·
COc1ccc(C(=O)Nc2ccc(S(=O)(=O)Nc3cnc4ccccc4n3)cc2)cc1,1,-8,1,-4,3,-1,·
O=C(NC(=S)NNC(=O)c1ccc(Cl)cc1Cl)c1cccnc1,-1,0,5,6,7,-2,·
SMILES,PAFAH1B2 inh,PAFAH2 inh,pPAFAH inh,UCH37 DUB inh,PAFAH1B3 FP inh,GRIN3A LBD mod,PAFAH2 confirm
Cc1ccsc1C(=O)OCC(=O)NC1CCCC1,3,63*,21,2,-3,1,47*
C=CCn1cnc2c(c1=O)c1nc3ccccc3nc1n2N=Cc1ccccn1,·,·,·,-69,·,·,·
O=C(COC(=O)c1ccc(S(=O)(=O)N2CCCCC2)cc1)NCc1ccc(F)cc1,0,1,·,0,-15,1,·
CC1(NC(=O)NCCCCCCNC(=O)NC2(C)CCS(=O)(=O)C2)CCS(=O)(=O)C1 (centres undefined),-2,44*,2,3,6,0,37*
CC(C)(C)c1ccc(NC(=O)COC(=O)c2ccc(CN3CCCC3=O)cc2)cc1,0,61*,13,-1,6,0,51*
O=c1[nH]c(=O)c2nnc(NN=Cc3ccc(O)cc3)nc2[nH]1,·,·,·,4,·,·,·
O=C(COC(=O)/C=C/c1ccccc1)NC1CCCC1,6,84*,9,1,7,-3,74*
O=C(Nc1ccc([N+](=O)[O-])cc1)c1ccccc1F,-1,-1,0,3,3,-1,·
COc1ccc(Nc2nc(N)nc(CSC(=S)N3CCOCC3)n2)cc1,-1,-2,4,4,-5,0,·
CN(C)c1ccc(N=Nc2ccc(S(N)(=O)=O)cc2)cc1,3,-3,10,4,9,-4,·
O=C1CSC(=NN=Cc2cccs2)N1Cc1ccc(F)cc1,·,·,·,2,·,·,·
CN1CCN(c2nc(-c3ccccc3O)nc3ccccc23)CC1,-3,-4,3,8,-7,·,·
COc1cc(NC(=O)CC(C)=NNC(=O)C2CCCCC2)c(OC)cc1Cl,·,·,·,4,·,·,·
COc1cccc(C(=O)COc2ccc(NC(=O)c3cccs3)cc2)c1,-5,4,0,1,-2,2,·
CCOc1ccc(C(=O)OCC(=O)NCc2ccccc2)cc1OCC,2,72*,1,4,9,0,66*
c1ccc(Nc2nc(N3CCOCC3)nc(N3CCOCC3)n2)cc1,1,-6,3,3,5,0,·
CCCCCCCCCCC[C@@H](C[C@@H]1OC(=O)[C@H]1CCCCCC)OC(=O)[C@H](CC(C)C)NC=O,10,80*,93*,·,3,-5,79*
O=C(COC(=O)/C=C/c1cccc(Br)c1)NC1CCCC1,-2,66*,13,3,13,5,59*
CC(=O)Nc1ccc(C(=O)OCC(=O)NCCC2=CCCCC2)cc1,-2,66*,·,6,6,0,61*
